We go through 12 compounds from ChEMBL document CHEMBL1122439 (J Med Chem, 1983).

The source made the active and inactive calls. The rule behind the calls is not given here.

Series [1] addresses Histamine H2 receptor (Cavia porcellus) (UniProt P47747). Kind of series: Evaluated in vitro for Histamine H2 receptor inhibition using the dimaprit stimulated chronotropic response of the guinea pig atrium; inact means inactive at 8 x 10 -8 M. Format: tissue-based. Particulars: Cardiac atrium, in the assay text read “8 x 10 -5 M” for “8 x 10 -8 M”. The procedure, abridged:
(§1)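 Isolated guinea pig atria; chronotropic response to rising concentrations of H2 agonist dimaprit (10⁻⁷–10⁻⁴ M) in presence of test agent; three to four atria per test concentration; -log K_I = log(ED50 dose ratio − 1) − log(drug dose).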

Series [2] has as its system Canis familiaris. The series is described as follows: % Inhibition of acid output in dogs at a dose of 5.0 mg/kg administered intravenously. To be noted: Canis lupus familiaris, route intravenous. Format: functional. The procedure, abridged:
(§2)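 Dogs with chronic gastric fistula; gastric acid secretion evoked by maximal stimulating histamine dose (64 μg/kg, sc). Test agent given intravenously, or intragastrically via fistula for peroral dosing; percent inhibition of acid output recorded at the stated single dose.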

In series [3] the test system is Canis familiaris. Kind of series: % Inhibition of acid output in dogs at a dose of 20 mg/kg administered perorally. Format: functional. To be noted: Canis lupus familiaris, route oral. The procedure, abridged: as §2
A further series concerns the target Histamine H2 receptor (Cavia porcellus, UniProt P47747). The series is described as follows: Evaluated in vitro for Histamine H2 receptor inhibition using the dimaprit stimulated chronotropic response of the guinea pig atrium. Format: tissue-based, Cardiac atrium. The procedure, abridged: as §1
For series [4], the system named is Canis familiaris. Kind of series: Effective dose administarted intravenously required for 50 % inhibition of acid output in dogs; value may range from 0.15-0.18. Format: functional. Particulars: Canis lupus familiaris, iv.
A short description of series [5]: pKa of heterocyclic component measured as proton gained. The series is classed as physicochemical. The procedure, abridged: (§3)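 Potentiometric titration in water with glass electrodes; heterocycle pKa taken as proton gained, urea-component pKa as proton lost; method upper limit pKa 11.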
Series [6] has as its system Canis familiaris. Kind of series: Effective dose administarted perorally required for 50 % inhibition of acid output in dogs. Format: functional. Particulars: Canis lupus familiaris, po.
For series [7], the system named is Canis familiaris. The series is described as follows: % Inhibition of acid output in dogs at a dose of 10 mg/kg administered perorally. The series is classed as functional. Particulars: Canis lupus familiaris, route oral. The procedure, abridged:
as §2

In series [8] the test system is Canis familiaris. Kind of series: % Inhibition of acid output in dogs at a dose of 0.03 mg/kg administered intravenously. The series is classed as functional. Particulars: Canis lupus familiaris, route intravenous. The procedure, abridged: as §2
Series [9] in a line: pKa of urea component measured as proton lost reference pKa for the 3,4 diaminothiadiazole 1-oxide is ~11 in water. The series is classed as physicochemical. Particulars: buffer. The procedure, abridged: as §3
Series [10] has as its system Canis familiaris. Kind of series: Effective dose administarted intravenously required for 50 % inhibition of acid output in dogs; value may range from 0.01-0.08. Particulars: Canis lupus familiaris, iv. Format: functional.
The subject of series [11] is Canis familiaris. The series is described as follows: Effective dose administarted intravenously required for 50 % inhibition of acid output in dogs; value may range from 0.01-0.02. The series is classed as functional. To be noted: Canis lupus familiaris, iv.
Series [12] has as its system Canis familiaris. The series is described as follows: % Inhibition of acid output in dogs at a dose of 3.0 mg/kg administered intravenously. Format: functional. Particulars: Canis lupus familiaris, route intravenous. The procedure, abridged:
as §2

Series [13] deals with Canis familiaris. The series is described as follows: Effective dose administarted intravenously required for 50 % inhibition of acid output in dogs; Value may range from 0.01-0.03. The series is classed as functional. Particulars: Canis lupus familiaris, iv.
The test system of series [14] is Canis familiaris. Kind of series: Effective dose administarted perorally required for 50 % inhibition of acid output in dogs; value may range from 0.7-10.9. The series is classed as functional. To be noted: Canis lupus familiaris, po.

Sequence of Histamine H2 receptor (P47747 whole entry): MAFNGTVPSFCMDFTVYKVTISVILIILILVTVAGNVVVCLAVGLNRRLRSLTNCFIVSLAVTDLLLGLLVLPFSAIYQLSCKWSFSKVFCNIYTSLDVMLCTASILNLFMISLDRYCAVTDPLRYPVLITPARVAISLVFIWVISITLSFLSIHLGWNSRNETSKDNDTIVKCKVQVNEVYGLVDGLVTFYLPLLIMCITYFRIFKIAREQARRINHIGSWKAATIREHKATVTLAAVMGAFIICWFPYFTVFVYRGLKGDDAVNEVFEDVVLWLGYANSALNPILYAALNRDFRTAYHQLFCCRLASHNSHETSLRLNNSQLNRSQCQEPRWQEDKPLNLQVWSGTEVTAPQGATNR
Sequence of Histamine H2 receptor (Cavia porcellus) (P47747 whole entry): as above

As usually defined, the inhibition in vivo is the percentage by which the read-out fell short of the control. Low values mean little suppression, high ones strong suppression. On to `C/N=C(\NC#N)Nc1ccc(-c2[nH]cnc2C)cc1`, for which the “-Log Ki” value in series [1] is “inactive”. This compound also came in with an inhibition in vivo at 5 mg/kg with Canis familiaris [2] of 0%.

On to `C/N=C(\NC#N)Nc1ccccc1-c1[nH]cnc1C`, for which the “-Log Ki” value in [1] is “inactive”. For the same compound, at 5 mg/kg the inhibition in vivo in the series with Canis familiaris [2] was 4%.

As usually defined, the Ki is the dissociation constant of the complex between target and ligand, obtained from inhibition or displacement. A lower Ki goes with higher affinity. In the case of `Cc1[nH]cnc1-c1cccc(Nc2n[s+]([O-])nc2N)c1` (configuration not stated), the inhibition in vivo at 5 mg/kg in the series with Canis familiaris [2] was determined as 5%. For the same compound, the inhibition in vivo at 20 mg/kg in the series with Canis familiaris [3] turned out to be 1%. Moreover, the Ki on Histamine H2 receptor was 794 nM.

A word on the ED50: it is the dose at which the effect has come halfway, by size or by number of responders. Low readings indicate an effect at a small dose, high ones a need for a large dose. Usually pKa stands for the negative logarithm of the acid dissociation constant. A lower pKa goes with a stronger acid or weaker base. `CNC(=NCCSCc1csc(N=C(N)N)n1)NC#N` [TIOTIDINE]: the values for the median effective dose (ED50) in the series with Canis familiaris [4] and with Canis familiaris [6] were 0.16 mg/kg and 0.12 mg/kg, respectively. This compound showed a pKa in [5] of 7.1.

Compound `N=C(N)Nc1nc(-c2cccc(Nc3n[s+]([O-])nc3N)c2)cs1` (configuration not stated) gave an inhibition in vivo at 10 mg/kg with Canis familiaris [7] of 31%. The same compound yielded an inhibition in vivo at 0.03 mg/kg with Canis familiaris [8] of 58%. For the same compound, the pKa in series [9] is 8.9; in series [5] it was 6.2. The compound further came in with an ED50 with Canis familiaris [10] of 0.02 mg/kg. On Histamine H2 receptor, this compound had a Ki of 316 nM.

Compound `CNc1n[s+]([O-])nc1Nc1cccc(-c2csc(N=C(N)N)n2)c1` (configuration not stated) showed an inhibition in vivo at 10 mg/kg with Canis familiaris [7] of 21%. Testing at 0.03 mg/kg in the series on Canis familiaris [8] gave an inhibition in vivo of 85%. The 50% effect level in the series with Canis familiaris [11] (ED50) was put at a dose of 0.017 mg/kg. Also, on Histamine H2 receptor, affinity was put at a Ki of 398 nM.

For the compound `CN/C(=C\[N+](=O)[O-])Nc1ccc(-c2csc(N=C(N)N)n2)cc1`, the pKa worked out at 9.7 in series [9] and 6.2 in [5]. Further, on Histamine H2 receptor, the affinity, expressed as Ki, was 31600 nM. Moreover, in the series with Canis familiaris [12], the inhibition in vivo at 3 mg/kg amounted to 55%.

`CN/C(=C/[N+](=O)[O-])Nc1cccc(-c2csc(N=C(N)N)n2)c1`: in the series with Canis familiaris [7], 10 mg/kg produced 70% inhibition in vivo. The same compound gave an inhibition in vivo at 0.03 mg/kg with Canis familiaris [8] of 59%. Further, the values for the pKa in series [9] and in series [5] were 9.2 and 6, respectively. For the same compound, on Histamine H2 receptor, the Ki was 200 nM.

`CN/C(=N\CCSCc1nc[nH]c1C)NC#N` [CIMETIDINE] came in with a pKa in [5] of 6.4. This compound also yielded an ED50 in the series on Canis familiaris [6] of 2.86 mg/kg.

Take `CNC(=NC#N)Nc1cccc(-c2nc[nH]c2C)c1`: the inhibition in vivo at 5 mg/kg with Canis familiaris [2] stood at 48%. At Histamine H2 receptor, this compound had a Ki of 39800 nM.

In turn, `C/N=C(\NC#N)Nc1cccc(-c2csc(N=C(N)N)n2)c1` had an inhibition in vivo at 10 mg/kg with Canis familiaris [7] of 73%. Moreover, in the series on Canis familiaris [8], the inhibition in vivo at 0.03 mg/kg was 79%. The ED50 in the series with Canis familiaris [13] was 0.02 mg/kg; in the series with Canis familiaris [14] it was 2.81 mg/kg. This compound yielded a pKa in [5] of 6.2. For the same compound, the Ki at Histamine H2 receptor was 316 nM.

On to `CN/C(=C\[N+](=O)[O-])Nc1cccc(-c2[nH]cnc2C)c1`, for which the inhibition in vivo at 5 mg/kg in the series with Canis familiaris [2] worked out at 28%. In the series with Canis familiaris [3], this compound registered an inhibition in vivo at 20 mg/kg of 54%. The compound further gave an inhibition constant (Ki) at Histamine H2 receptor of 15800 nM.
